{"source": "paper PMC6447837", "about": "(Cancer Science, 2019)", "key": {"Bxpc‐3 cells [1]": {"test_system": "Bxpc‐3 cells", "experiment": "Transwell invasion assay", "format": "cell-based, human", "method_in_brief": "(§1)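 Inserts were precoated with polymerized collagen type I. Cells were seeded on the insert bottom in serum‑free medium with serial dilutions of test compound or vehicle, with 10% FBS medium in the lower chamber. After one day, cells were stained with calcein‑AM and optical sections taken at 10‑μm intervals. Invasion was scored as cells moving >20 μm into collagen; n = 3, mean with SD.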"}, "Aspc‐1 cells [2]": {"test_system": "Aspc‐1 cells", "experiment": "Annexin V/PI apoptosis assay", "format": "cell-based, human", "conditions": "24 hours", "method_in_brief": "(§2)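 Cells were treated with a range of concentrations for 24 hours, washed with PBS, then stained with annexin V‑FITC and propidium iodide for 15 minutes in the dark. […] Early (annexin V) and late (PI) apoptotic cells are reported as percentages, mean of n = 3 with SD.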"}, "FOSL1 [3]": {"test_system": "FOSL1", "experiment": "Immunohistochemistry of xenograft tumor tissues", "format": "in vivo, NOD‐SCID mice", "conditions": "Aspc‐1 and Bxpc‐3 models; LY‐1816 and dasatinib 40 mg/kg/d p.o., gemcitabine 80 mg/kg/wk; IHC", "method_in_brief": "(§3)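 Six-week-old female NOD-SCID mice received 5 × 10⁶ to 1 × 10⁷ cells s.c. in the right flank. Treatment began at about 200 mm³. Test compound (40 mg/kg/d) was given once daily by oral gavage in 25% PEG400 plus 5% DMSO in water. Tumors were resected at the end of dosing. Frozen sections were immunostained and imaged by light microscopy.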"}, "Aspc‐1 cells [4]": {"test_system": "Aspc‐1 cells", "experiment": "Transwell invasion assay", "format": "cell-based, human", "method_in_brief": "as §1"}, "FOSL1 [5]": {"test_system": "FOSL1", "experiment": "Western blot, FOSL1 expression in intact cells", "format": "cell-based, human", "conditions": "10 PDAC cell lines, 12 hours"}, "Bxpc‐3 cells [6]": {"test_system": "Bxpc‐3 cells", "experiment": "Annexin V/PI apoptosis assay", "format": "cell-based, human", "conditions": "24 hours", "method_in_brief": "as §2"}, "STAT3 [7]": {"test_system": "STAT3", "experiment": "Immunohistochemistry of xenograft tumor tissues", "format": "in vivo, NOD‐SCID mice", "conditions": "Aspc‐1 and Bxpc‐3 models; LY‐1816 and dasatinib 40 mg/kg/d p.o., gemcitabine 80 mg/kg/wk; IHC", "method_in_brief": "as §3"}, "Aspc‐1 xenograft": {"test_system": "Aspc‐1 xenograft", "experiment": "Subcutaneous xenograft model", "format": "in vivo, NOD‐SCID mice", "conditions": "Aspc‐1 model; LY‐1816 20 or 40 mg/kg/d p.o.; dasatinib 40 mg/kg/d p.o.; gemcitabine 80 mg/kg once a week", "method_in_brief": "(§4)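 Female NOD‑SCID mice bearing s.c. right‑flank tumors (5 × 10⁶–1 × 10⁷ cells injected) were randomized at 100–200 mm³ (6–7 per group). They received test compound in 25% PEG400/5% DMSO/water by oral gavage once daily for 18 days, or vehicle. Tumors were measured by caliper every 3 days, with volume = length × width² × 0.5.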"}, "STAT3 [8]": {"test_system": "STAT3", "experiment": "Western blot, STAT3 phosphorylation", "format": "cell-based, human", "conditions": "Aspc‐1 and Bxpc‐3 cells, 12 hours", "method_in_brief": "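Aspc-1 and Bxpc-3 cells were grown overnight in complete medium and treated with test compound for 12 h. Cells were lysed in RIPA buffer and protein was quantified. Lysates were run on SDS-PAGE and transferred to PVDF, then blocked 2 h in TBS-T with 5% non-fat milk. Blots were probed for pAKT Ser473, pERK Thr202/Tyr204, pSTAT3 Tyr705, the matching total proteins and β-actin. Detection was by enhanced chemiluminescence.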"}, "Bxpc‐3 xenograft": {"test_system": "Bxpc‐3 xenograft", "experiment": "Subcutaneous xenograft model", "format": "in vivo, NOD‐SCID mice", "conditions": "Bxpc‐3 model; LY‐1816 20 or 40 mg/kg/d p.o.; dasatinib 40 mg/kg/d p.o.; gemcitabine 80 mg/kg once a week", "method_in_brief": "as §4"}, "Aspc‐1 cells [9]": {"test_system": "Aspc‐1 cells", "experiment": "Wound healing assay", "format": "cell-based, human", "conditions": "18 hours"}, "Src [10]": {"target": "Src (Homo sapiens, UniProt P12931)", "sequence (P12931 whole entry)": "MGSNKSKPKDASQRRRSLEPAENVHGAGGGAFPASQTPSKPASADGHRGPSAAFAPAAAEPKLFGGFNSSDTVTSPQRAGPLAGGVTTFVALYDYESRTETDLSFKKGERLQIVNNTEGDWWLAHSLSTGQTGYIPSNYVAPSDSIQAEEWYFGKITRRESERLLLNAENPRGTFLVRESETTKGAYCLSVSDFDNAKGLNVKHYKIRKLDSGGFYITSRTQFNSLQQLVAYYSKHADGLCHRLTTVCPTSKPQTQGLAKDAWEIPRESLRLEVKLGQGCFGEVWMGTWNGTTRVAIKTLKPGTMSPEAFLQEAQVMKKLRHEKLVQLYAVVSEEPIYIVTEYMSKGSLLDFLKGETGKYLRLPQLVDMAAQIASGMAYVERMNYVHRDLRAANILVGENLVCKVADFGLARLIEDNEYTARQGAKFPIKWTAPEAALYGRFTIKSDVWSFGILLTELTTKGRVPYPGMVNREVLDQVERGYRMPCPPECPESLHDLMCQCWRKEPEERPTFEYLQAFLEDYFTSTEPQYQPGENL", "format": "cell-based", "conditions": "10 PDAC cell lines; 12 hours; western blot"}, "Src [11]": {"test_system": "Src", "experiment": "Immunohistochemistry of xenograft tumor tissues", "format": "in vivo, NOD‐SCID mice", "conditions": "Aspc‐1 and Bxpc‐3 models; LY‐1816 and dasatinib 40 mg/kg/d p.o., gemcitabine 80 mg/kg/wk; IHC"}, "Bxpc‐3 cells [12]": {"test_system": "Bxpc‐3 cells", "experiment": "Wound healing assay", "format": "cell-based, human", "conditions": "18 hours"}, "cleaved caspase‐3": {"test_system": "cleaved caspase‐3", "experiment": "Immunohistochemistry of xenograft tumor tissues", "format": "in vivo, NOD‐SCID mice", "conditions": "xenograft models; LY‐1816 40 mg/kg/d p.o., gemcitabine 80 mg/kg/wk; IHC", "method_in_brief": "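Aspc‑1 or Bxpc‑3 s.c. tumors in NOD‑SCID mice were dosed p.o. daily from about 200 mm³, with vehicle controls. At study end, tumors were resected. Frozen sections were immunostained and imaged by light microscopy, and cleaved caspase‑3‑positive cells were counted.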"}}}
{"compound": "Cc1nc(Nc2ncc(C(=O)Nc3c(C)cccc3Cl)s2)cc(N2CCN(CCO)CC2)n1", "note": "[dasatinib]", "values": [{"measurement": "cell invasion", "setting": "Bxpc‐3 cells [1]", "value": "poor ability to block cell invasion"}, {"measurement": "apoptosis (annexin V and PI‐positive populations)", "setting": "Aspc‐1 cells [2]", "value": "also could induce apoptosis"}, {"measurement": "expression of FOSL1 in tumor tissues", "setting": "FOSL1 [3]", "value": "very weak or no influence on the phosphorylation of STAT3 or the expression of FOSL1"}, {"measurement": "cell invasion", "setting": "Aspc‐1 cells [4]", "value": "poor ability to block cell invasion"}, {"measurement": "FOSL1 expression", "setting": "FOSL1 [5]", "value": "slight influence on FOSL1 expression"}, {"measurement": "apoptosis (annexin V and PI‐positive populations)", "setting": "Bxpc‐3 cells [6]", "value": "also could induce apoptosis"}, {"measurement": "phosphorylation of STAT3 in tumor tissues", "setting": "STAT3 [7]", "value": "very weak or no influence on the phosphorylation of STAT3 or the expression of FOSL1"}, {"measurement": "antitumor activity", "setting": "Aspc‐1 xenograft", "value": "also showed antitumor activities"}, {"measurement": "phosphorylation of STAT3", "setting": "STAT3 [8]", "value": "very weak or no impact on the phosphorylation of STAT3"}, {"measurement": "antitumor activity", "setting": "Bxpc‐3 xenograft", "value": "also showed antitumor activities"}]}
{"compound": "Nc1ccn([C@@H]2O[C@H](CO)[C@@H](O)C2(F)F)c(=O)n1", "note": "[gemcitabine, reference compound]", "values": [{"measurement": "cell invasion", "setting": "Bxpc‐3 cells [1]", "value": "poor ability to block cell invasion"}, {"measurement": "apoptosis (annexin V and PI‐positive populations)", "setting": "Aspc‐1 cells [2]", "value": "also could induce apoptosis"}, {"measurement": "expression of FOSL1 in tumor tissues", "setting": "FOSL1 [3]", "value": "did not evidently inhibit the activities of Src or STAT3, nor FOSL1 expression"}, {"measurement": "cell migration", "setting": "Aspc‐1 cells [9]", "value": "very weak activity in blocking cell migration"}, {"measurement": "phosphorylation of Src", "setting": "Src [10]", "value": "little inhibitory effect against Src and FOSL1 expression"}, {"measurement": "cell invasion", "setting": "Aspc‐1 cells [4]", "value": "poor ability to block cell invasion"}, {"measurement": "phosphorylation of Src in tumor tissues", "setting": "Src [11]", "value": "did not evidently inhibit the activities of Src or STAT3, nor FOSL1 expression"}, {"measurement": "FOSL1 expression", "setting": "FOSL1 [5]", "value": "little inhibitory effect against Src and FOSL1 expression"}, {"measurement": "apoptosis (annexin V and PI‐positive populations)", "setting": "Bxpc‐3 cells [6]", "value": "also could induce apoptosis"}, {"measurement": "cell migration", "setting": "Bxpc‐3 cells [12]", "value": "very weak activity in blocking cell migration"}, {"measurement": "phosphorylation of STAT3 in tumor tissues", "setting": "STAT3 [7]", "value": "did not evidently inhibit the activities of Src or STAT3, nor FOSL1 expression"}, {"measurement": "antitumor activity", "setting": "Aspc‐1 xenograft", "value": "also showed antitumor activities"}, {"measurement": "cleaved caspase‐3 stain in tumor tissues", "setting": "cleaved caspase‐3", "value": "increase in the number of cleaved caspase‐3‐positive cells"}, {"measurement": "antitumor activity", "setting": "Bxpc‐3 xenograft", "value": "also showed antitumor activities"}]}
